The text below walks through data of ChEMBL document CHEMBL1914294, “Synthesis, molecular modeling and preliminary biological evaluation of a set of 3-acetyl-2,5-disubstituted-2,3-dihydro-1,3,4-oxadiazole as potential antibacterial, anti-Trypanosoma cruzi and antifungal agents” (Bioorg Med Chem, 2011).

Experiment [1] relates to Staphylococcus aureus. The experiment in a line: Antibacterial activity against Staphylococcus aureus ATCC 25923 after 18 hrs. The format is functional. The following applies: ATCC 25923, 18 h. A digest of the protocol:
(§1)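 Twofold serial dilutions in Tryptic Soy Broth, 0.1 to 80 µg/mL; stocks in DMSO/TSB 1:10 v/v. Inoculum adjusted to 0.5 McFarland, then diluted in sterile saline and TSB. Incubated 35 °C for 18 h. MIC taken as the lowest concentration with no visible growth. Triplicate.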

Experiment [2] deals with Staphylococcus aureus. Kind of experiment: Antibacterial activity against multidrug-resistant Staphylococcus aureus 3SP/R33 after 18 hrs. The format is functional. The following applies: 3SP/R33, 18 h. A digest of the protocol: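 Twofold serial dilutions in Tryptic Soy Broth, 0.1 to 80 µg/mL. Stocks prepared in DMSO/TSB 1:10 v/v. Inoculum was adjusted to 0.5 McFarland, then diluted in sterile saline and TSB. Plates were incubated at 35 °C for 18 h. MIC taken as the lowest concentration with no visible growth. Readings at 24 and 48 h served as sterility control. Run in triplicate.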

Experiment [3] concerns Staphylococcus aureus. The experiment in a line: Antibacterial activity against vancomycin-intermediate Staphylococcus aureus VISA3 after 18 hrs. The following applies: VISA3, 18 h. The class given is functional. In outline:
as §1

Experiment [4] deals with Trypanosoma cruzi. The experiment in a line: Antitrypanosomal activity against epimastigote form of Trypanosoma cruzi Y after 5 days by spectrophotometer analysis. The format is functional, organism-based. As to conditions: 120 h. In outline: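 Stationary-phase epimastigotes from a 10-day, 28 °C culture were set at 2.0 × 10^6 parasites/mL in LIT medium. Compounds in DMSO were diluted into LIT at 1.25–40.0 µM and incubated 5 days at 28 °C. A580 on days 0 and 5 gave % growth inhibition against untreated cultures. IC50 came from dose–response curves (≥4 concentrations). Triplicate; benznidazole reference.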

The test system of experiment [5] is Candida albicans. The experiment in a line: Antifungal activity against Candida albicans ATCC 537Y after 48 hrs by serial dilution method. The class given is functional. In outline: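 Broth microdilution following CLSI M27-A2, adapted for higher sensitivity. Stocks made in RPMI 1640 with 20% DMSO. Serial dilutions inoculated with C. albicans in RPMI 1640 at 10^3–10^5 CFU/mL final, incubated 35 °C for 48 h. MIC is the lowest concentration giving prominent growth reduction. Wells above 5% v/v DMSO were discarded. Triplicate; fluconazole reference.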

In brackets after ≈: the same amount, converted by molar mass.

As a reminder, the MIC is the smallest concentration in the dilution series that meets the test's criterion for growth inhibition. By IC50 is commonly meant the concentration needed to halve the response being measured. Read a high IC50 as lower potency.

Take `CC(=O)N1N=C(c2ccccc2)OC1c1ccc([N+](=O)[O-])s1` (stereo not given): the figures for the minimum inhibitory concentration (MIC) in experiment [1], in experiment [2] and in experiment [3] were 2.46 µg/mL (≈ 7.75 µM), 1.25 µg/mL (≈ 3.94 µM) and 0.63 µg/mL (≈ 1.99 µM), respectively. In addition, the IC50 in experiment [4] came out at 10.2 µM.

Consider `CC(=O)N1N=C(c2ccc(Cl)cc2)OC1c1ccc([N+](=O)[O-])s1` (stereo not given), for which the MIC in experiment [5] amounted to 4.25 µg/mL (≈ 12.1 µM); in experiment [1], 1.97 µg/mL (≈ 5.6 µM); in experiment [2] it was 1.25 µg/mL (≈ 3.55 µM); in experiment [3], 2.5 µg/mL (≈ 7.11 µM). This compound showed an IC50 in experiment [4] of 10.8 µM.

On to `CC(=O)N1N=C(c2ccc(Br)cc2)OC1c1ccc([N+](=O)[O-])s1` (stereo not given), for which the MIC in experiment [1] came out at 2.66 µg/mL (≈ 6.71 µM); in experiment [2], 1.25 µg/mL (≈ 3.15 µM); in experiment [3], 2.5 µg/mL (≈ 6.31 µM). Moreover, the IC50 in experiment [4] was 10.2 µM.

As to `CC(=O)N1N=C(c2ccc(I)cc2)OC1c1ccc([N+](=O)[O-])s1` (stereo not given), the MIC in experiment [1] amounted to 2.87 µg/mL (≈ 6.48 µM); in experiment [2] it was 1.25 µg/mL (≈ 2.82 µM); in experiment [3], 2.5 µg/mL (≈ 5.64 µM). Half-maximal inhibition in experiment [4] (IC50) was put at 12.1 µM.

For the compound `CC(=O)N1N=C(c2ccc(C(F)(F)F)cc2)OC1c1ccc([N+](=O)[O-])s1` (stereo not given), the minimum inhibitory concentration (MIC) came out at 7.2 µg/mL (≈ 18.7 µM) in experiment [5], 2.62 µg/mL (≈ 6.8 µM) in experiment [1], 1.25 µg/mL (≈ 3.24 µM) in experiment [2] and 2.5 µg/mL (≈ 6.49 µM) in experiment [3]. The compound further came in with an IC50 in experiment [4] of 14.2 µM.

Regarding `CC(=O)N1N=C(c2ccc(C)cc2)OC1c1ccc([N+](=O)[O-])s1` (stereo not given), the MIC in experiment [5] came to 2.95 µg/mL (≈ 8.9 µM); in experiment [1], 2.62 µg/mL (≈ 7.91 µM); in experiment [2] it was 1.25 µg/mL (≈ 3.77 µM); in experiment [3], 2.5 µg/mL (≈ 7.54 µM). In experiment [4], this compound yielded an IC50 of 11.5 µM.

With `CCc1ccc(C2=NN(C(C)=O)C(c3ccc([N+](=O)[O-])s3)O2)cc1` (stereo not given), the MIC in experiment [1] was found to be 2.69 µg/mL (≈ 7.79 µM); in experiment [2], 1.25 µg/mL (≈ 3.62 µM); in experiment [3] it was 2.5 µg/mL (≈ 7.24 µM). Moreover, the IC50 in experiment [4] stood at 10.7 µM.

For the compound `CCCc1ccc(C2=NN(C(C)=O)C(c3ccc([N+](=O)[O-])s3)O2)cc1` (stereo not given), the MIC worked out at 3.28 µg/mL (≈ 9.13 µM) in experiment [1], 1.25 µg/mL (≈ 3.48 µM) in experiment [2] and 1.25 µg/mL (≈ 3.48 µM) in experiment [3]. For the same compound, the IC50 in experiment [4] came to 9.9 µM.

As to `COc1ccc(C2=NN(C(C)=O)C(c3ccc([N+](=O)[O-])s3)O2)cc1` (stereo not given), the figures for the MIC in experiment [1], in experiment [2] and in experiment [3] were 2.23 µg/mL (≈ 6.42 µM), 1.25 µg/mL (≈ 3.6 µM) and 0.63 µg/mL (≈ 1.81 µM), respectively. The IC50 in experiment [4] was 10.7 µM.

Take `CCOc1ccc(C2=NN(C(C)=O)C(c3ccc([N+](=O)[O-])s3)O2)cc1` (stereo not given): the MIC in experiment [5] turned out to be 5.83 µg/mL (≈ 16.1 µM); in experiment [1], 2.36 µg/mL (≈ 6.53 µM); in experiment [2], 1.25 µg/mL (≈ 3.46 µM); in experiment [3] it was 2.5 µg/mL (≈ 6.92 µM). Besides, 26.6 µM corresponded to half-maximal inhibition in experiment [4] (IC50).

Consider `CCCOc1ccc(C2=NN(C(C)=O)C(c3ccc([N+](=O)[O-])s3)O2)cc1` (stereo not given), for which the MIC in experiment [1] stood at 3.28 µg/mL (≈ 8.74 µM); in experiment [2] it was 2.5 µg/mL (≈ 6.66 µM); in experiment [3] it was 2.5 µg/mL (≈ 6.66 µM). The same compound displayed an IC50 in experiment [4] of 12.2 µM.

For `CCCCOc1ccc(C2=NN(C(C)=O)C(c3ccc([N+](=O)[O-])s3)O2)cc1` (stereo not given), the MIC in experiment [5] was determined as 6.78 µg/mL (≈ 17.4 µM); in experiment [1], 1.25 µg/mL (≈ 3.21 µM); in experiment [2], 1.25 µg/mL (≈ 3.21 µM); in experiment [3], 5 µg/mL (≈ 12.8 µM). The compound also showed an IC50 in experiment [4] of 11.5 µM.

Take `CC(=O)N1N=C(c2ccc([N+](=O)[O-])cc2)OC1c1ccc([N+](=O)[O-])s1` (stereo not given): the MIC came out at 2.39 µg/mL (≈ 6.6 µM) in experiment [1], 2.5 µg/mL (≈ 6.9 µM) in experiment [2] and 1.25 µg/mL (≈ 3.45 µM) in experiment [3]. For the same compound, half-maximal inhibition in experiment [4] (IC50) was put at 9.85 µM.

In the case of `CC(=O)N1N=C(c2ccc(C#N)cc2)OC1c1ccc([N+](=O)[O-])s1` (stereo not given), the MIC in experiment [1] came out at 2.66 µg/mL (≈ 7.77 µM); in experiment [2] it was 1.25 µg/mL (≈ 3.65 µM); in experiment [3], 0.63 µg/mL (≈ 1.84 µM). This compound also gave an IC50 in experiment [4] of 8.19 µM.

Take `COC(=O)c1ccc(C2=NN(C(C)=O)C(c3ccc([N+](=O)[O-])s3)O2)cc1` (stereo not given): the MIC in experiment [1] was 2.95 µg/mL (≈ 7.86 µM); in experiment [2] it was 1.25 µg/mL (≈ 3.33 µM); in experiment [3] it was 0.63 µg/mL (≈ 1.68 µM). Moreover, the IC50 in experiment [4] is 7.91 µM.

The compound `CC1(C)S[C@@H]2[C@H](NC(=O)[C@H](N)c3ccccc3)C(=O)N2[C@H]1C(=O)O` [AMPICILLIN] came in with an MIC in experiment [1] of 0.1 µg/mL (≈ 0.286 µM).

As for `O=C(Cn1ccnc1[N+](=O)[O-])NCc1ccccc1` [BENZNIDAZOLE], 20.8 µM corresponded to half-maximal inhibition in experiment [4] (IC50).

On to `O=C(N/N=C/c1ccc([N+](=O)[O-])o1)c1ccc(O)cc1` [NIFUROXAZIDE], for which the MIC in experiment [1] stood at 5.9 µg/mL (≈ 21.4 µM); in experiment [3], 5 µg/mL (≈ 18.2 µM). Moreover, in experiment [4], 120 µM corresponded to half-maximal inhibition (IC50).
